In series [1] the target is Plasma kallikrein (Homo sapiens, UniProt P03952). The experiment in a line: Inhibition of human plasma kallikrein using H-D-Pro-Phe-Arg-pNA as substrate. The essentials:
(§1)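 Purified human enzymes; reaction started by adding enzyme to substrate with or without inhibitor, excess substrate and inhibitor over enzyme, 1% DMSO, room temperature, 10–120 min. pNA read at 405 nm. FXIa, FXIIa and chymotrypsin in HEPES pH 7.4 with NaCl, KCl and PEG; FXa and kallikrein in phosphate pH 7.5; FVIIa in HEPES with CaCl2. IC50 from duplicates over 8–11 concentrations, converted to Ki assuming competitive inhibition.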

Series [2] concerns the target T1, Coagulation factor VII (Homo sapiens, UniProt P08709).
T1 sequence (P08709 whole entry): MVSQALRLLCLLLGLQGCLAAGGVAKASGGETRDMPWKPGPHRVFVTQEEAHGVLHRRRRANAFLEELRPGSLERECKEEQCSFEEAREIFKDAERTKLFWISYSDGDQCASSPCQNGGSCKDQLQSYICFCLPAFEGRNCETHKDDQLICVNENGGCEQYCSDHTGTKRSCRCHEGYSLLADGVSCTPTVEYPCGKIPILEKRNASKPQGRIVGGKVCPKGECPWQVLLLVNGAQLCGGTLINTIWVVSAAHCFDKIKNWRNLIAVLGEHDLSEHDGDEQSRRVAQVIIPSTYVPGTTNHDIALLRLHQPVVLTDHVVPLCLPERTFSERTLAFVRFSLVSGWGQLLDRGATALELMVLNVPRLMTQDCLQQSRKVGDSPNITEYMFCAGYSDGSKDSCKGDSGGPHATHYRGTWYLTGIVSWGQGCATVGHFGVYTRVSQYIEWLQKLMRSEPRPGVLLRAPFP
The experiment in a line: Inhibition of human coagulation factor 7a using H-(D)-Ile-Pro-Arg-pNA as substrate by spectrophotometric analysis. The essentials: as §1

Series [3] concerns the target Coagulation factor XI (Homo sapiens, UniProt P03951). The experiment in a line: Inhibition of human coagulation factor 11a using p-nitroaniline as substrate assessed as substrate hydrolysis by spectrophotometrically. In a few lines:
as §1

Series [4] deals with Coagulation factor X (Homo sapiens, UniProt P00742). The experiment in a line: Inhibition of human coagulation factor 10a using N-benzoyl-Ile-Glu-(OH, OMe)-Gly-Arg-pNA as substrate by spectrophotometric analysis. The essentials: as §1
Sequence of Coagulation factor X (P00742 41-179 limits assumed): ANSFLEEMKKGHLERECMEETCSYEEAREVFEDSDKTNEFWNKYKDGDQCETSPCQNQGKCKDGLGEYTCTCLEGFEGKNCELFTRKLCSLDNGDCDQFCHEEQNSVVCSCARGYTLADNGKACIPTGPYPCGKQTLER
Sequence of Coagulation factor X (P00742 235-488 limits assumed): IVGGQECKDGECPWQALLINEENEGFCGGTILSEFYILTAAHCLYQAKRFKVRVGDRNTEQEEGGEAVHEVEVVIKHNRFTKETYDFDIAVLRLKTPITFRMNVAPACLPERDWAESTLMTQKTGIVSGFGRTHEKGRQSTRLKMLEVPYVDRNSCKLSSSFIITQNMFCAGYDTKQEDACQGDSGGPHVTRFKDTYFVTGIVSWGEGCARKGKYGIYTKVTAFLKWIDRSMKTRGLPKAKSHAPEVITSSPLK
Series [5] is described as follows: Anticoagulant activity in healthy human plasma assessed as concentration required to 2 fold prolong clotting time by aPTT assay. It counts as functional. In a few lines: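 Citrated human plasma from healthy volunteers (one-tenth volume 0.11 M buffered citrate; spun 2000g, 10 min, kept on ice). Inhibitor from 10 mM DMSO stock, diluted in plasma, up to seven concentrations. aPTT with Alexin: plasma warmed 1 min at 37 °C, reagent added, CaCl2 2 min later. Duplicates, as ratio to baseline. EC2x by linear interpolation, as total plasma concentration.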

Series [6] in a line: Solubility of the compound in 100 mM phosphate buffer at pH 7.4. In kind it is physicochemical. In a few lines: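 Solubility of the amorphous bis-HCl salt in 100 mM phosphate buffer, pH 7.4.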
For series [7], the system named is Oryctolagus cuniculus. The experiment in a line: Antithrombotic activity in iv dosed New Zealand male rabbit AV-shunt thrombosis model assessed as inhibition of thrombus formation infused at 1 mg/kg/hr. Particulars: read-out: ID50 (the source's name). It counts as functional.

SMILES strings stand for the structures. pKi: −log10 of the molar value.

Sequence of Plasma kallikrein (P03952 20-390 limits assumed): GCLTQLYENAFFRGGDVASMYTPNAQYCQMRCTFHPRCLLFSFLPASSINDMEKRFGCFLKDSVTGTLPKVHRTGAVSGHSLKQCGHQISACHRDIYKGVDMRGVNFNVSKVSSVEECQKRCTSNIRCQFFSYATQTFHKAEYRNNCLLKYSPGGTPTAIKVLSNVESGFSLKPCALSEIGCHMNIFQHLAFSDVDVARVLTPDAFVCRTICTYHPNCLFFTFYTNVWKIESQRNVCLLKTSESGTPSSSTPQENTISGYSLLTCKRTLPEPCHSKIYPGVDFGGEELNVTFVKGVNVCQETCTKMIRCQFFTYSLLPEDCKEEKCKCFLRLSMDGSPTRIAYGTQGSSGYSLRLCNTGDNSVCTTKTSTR
Sequence of Plasma kallikrein (P03952 391-638 limits assumed): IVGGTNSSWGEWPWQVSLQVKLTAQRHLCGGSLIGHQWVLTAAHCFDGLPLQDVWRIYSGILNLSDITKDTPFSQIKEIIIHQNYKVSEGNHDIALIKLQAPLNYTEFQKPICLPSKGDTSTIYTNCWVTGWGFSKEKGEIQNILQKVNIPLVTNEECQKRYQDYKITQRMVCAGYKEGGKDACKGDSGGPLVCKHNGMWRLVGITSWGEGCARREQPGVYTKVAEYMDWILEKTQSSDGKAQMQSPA
Sequence of Coagulation factor XI (P03951 19-387 limits assumed): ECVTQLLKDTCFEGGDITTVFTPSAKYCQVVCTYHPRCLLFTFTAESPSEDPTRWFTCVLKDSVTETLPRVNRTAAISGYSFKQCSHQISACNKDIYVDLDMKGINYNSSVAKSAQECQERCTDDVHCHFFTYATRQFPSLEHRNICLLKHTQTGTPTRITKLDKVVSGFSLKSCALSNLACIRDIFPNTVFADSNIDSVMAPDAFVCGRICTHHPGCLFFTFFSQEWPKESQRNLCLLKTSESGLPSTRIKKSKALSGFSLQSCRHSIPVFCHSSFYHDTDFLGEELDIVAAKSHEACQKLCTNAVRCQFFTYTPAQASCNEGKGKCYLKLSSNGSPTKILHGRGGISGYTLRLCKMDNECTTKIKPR
Sequence of Coagulation factor XI (P03951 388-625 limits assumed): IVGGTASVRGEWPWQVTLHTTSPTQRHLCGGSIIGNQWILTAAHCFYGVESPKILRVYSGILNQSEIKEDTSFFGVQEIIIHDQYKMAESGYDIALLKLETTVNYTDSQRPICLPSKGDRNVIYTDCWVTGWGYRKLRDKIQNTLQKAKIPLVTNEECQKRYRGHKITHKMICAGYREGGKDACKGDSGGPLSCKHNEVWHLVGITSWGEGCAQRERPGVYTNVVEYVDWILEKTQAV

Consider `NC[C@H]1CC[C@H](C(=O)N[C@@H](Cc2ccccc2)c2nc(-c3ccc(CC(=O)O)cc3)c[nH]2)CC1`, for which the negative logarithm of the Ki (pKi) (in general, the negative decadic logarithm of the Ki, by convention in mol/L) in series [1] was 6.12; in series [2], less than 4.96; in series [3], 6.82; in series [4], less than 5.09.
`COC(=O)c1ccc(-c2c[nH]c([C@H](Cc3ccccc3)NC(=O)[C@H]3CC[C@H](CN)CC3)n2)cc1`: the pKi in series [1] is 5.72; in series [2], less than 4.96; in series [3] it was 6.10; in series [4], less than 5.09.
`NC[C@H]1CC[C@H](C(=O)N[C@@H](Cc2ccccc2)c2nc(-c3ccc(C(N)=O)cc3)c[nH]2)CC1.O=C(O)C(F)(F)F`: the pKi in series [1] is 7.22; in series [2], less than 4.96; in series [3] it was 7.52; in series [4], less than 5.05. Besides, the 2aPTT in series [5] was more than 40 µM.
For `NC[C@H]1CC[C@H](C(=O)N[C@@H](Cc2ccccc2)c2nc(-c3ccc(C(=O)O)cc3)c[nH]2)CC1` (mixture of isomers), the negative-log Ki (pKi) is 5.42 in series [1], less than 4.96 in series [2], 6.23 in series [3] and less than 5.09 in series [4].
In the same order, the values of `NC[C@H]1CC[C@H](C(=O)N[C@@H](Cc2ccccc2)c2nc(-c3cccc(C(N)=O)c3)c[nH]2)CC1` are 6.04, less than 4.96, 5.96 and less than 5.09.
Turning to `NC[C@H]1CC[C@H](C(=O)N[C@@H](Cc2ccccc2)c2nc(-c3ccc(C(N)=O)cc3)c(Br)[nH]2)CC1.O=C(O)C(F)(F)F`, the pKi in series [1] is 7.35; in series [2] it was less than 4.96; in series [3], 8.05; in series [4], less than 5.09. Further, in series [5], the 2aPTT was 10 µM.
As to `NC[C@H]1CC[C@H](C(=O)N[C@@H](Cc2ccccc2)c2nc(-c3ccccc3)n[nH]2)CC1`, the pKi in series [1] was 5.65; in series [3], 6.01.
In the case of `NC[C@H]1CC[C@H](C(=O)N[C@@H](Cc2ccccc2)c2nc(-c3cccc(CC(=O)O)c3)c[nH]2)CC1`, the pKi was 6.04 in series [1], less than 4.96 in series [2], 6.56 in series [3] and less than 5.09 in series [4].
Consider `NC[C@H]1CC[C@H](C(=O)N[C@@H](Cc2ccccc2)c2nn(-c3ccccc3)c(=O)[nH]2)CC1`, for which the pKi was 5.32 in series [1] and 5.51 in series [3].
With `CC(C)CC(=O)Nc1cc(-c2ccc(C(N)=O)cc2C(=O)O)cc([C@@H]2C[C@](C)(c3ccccc3)c3cc(C(=N)N)ccc3N2)c1`, the pKi is 8.70 in series [1], 6.20 in series [2], 9.70 in series [3] and 6.47 in series [4]. Further, the 2aPTT in series [5] turned out to be 2 µM.
For the compound `CCOC(=O)Cc1cccc(-c2c[nH]c([C@H](Cc3ccccc3)NC(=O)[C@H]3CC[C@H](CN)CC3)n2)c1`, the pKi in series [1] is 5.83; in series [2] it was less than 4.96; in series [3], 6.20; in series [4], less than 5.09.
The corresponding values for `N#Cc1ccc(-c2c[nH]c([C@H](Cc3ccccc3)NC(=O)[C@H]3CC[C@H](CN)CC3)n2)cc1` are 6.03, less than 4.96, 6.64 and less than 5.09.
In the same order, the values of `CNC(=O)c1ccc(-c2c[nH]c([C@H](Cc3ccccc3)NC(=O)[C@H]3CC[C@H](CN)CC3)n2)cc1` are 6.66, less than 4.96, 6.46 and less than 5.09.
As for `NC[C@H]1CC[C@H](C(=O)N[C@@H](Cc2ccccc2)c2nc(-c3ccccc3)c[nH]2)CC1.O=C(O)C(F)(F)F`, the pKi in series [1] was 6.48; in series [2] it was less than 4.96; in series [3] it was 6.92; in series [4] it was less than 5.09. In addition, the 2aPTT in series [5] was more than 40 µM.
For `N#Cc1cccc(-c2c[nH]c([C@H](Cc3ccccc3)NC(=O)[C@H]3CC[C@H](CN)CC3)n2)c1`, the pKi was 5.93 in series [1], less than 4.96 in series [2], 5.95 in series [3] and less than 5.09 in series [4].
For the compound `NC[C@H]1CC[C@H](C(=O)N[C@@H](Cc2ccccc2)c2nc(-c3ccc(C(N)=O)cc3)c(Cl)[nH]2)CC1.O=C(O)C(F)(F)F`, the pKi in series [1] was 7.70; in series [2], less than 4.96; in series [3], 8.40; in series [4], less than 5.05. The 2aPTT in series [5] was 6 µM.
`NC[C@H]1CC[C@H](C(=O)N[C@@H](Cc2ccccc2)c2c[nH]c(-c3ccccc3)n2)CC1`: the negative-log Ki (pKi) in series [1] is 5.35; in series [3], 5.79.
With `CN(C)C(=O)c1ccc(-c2c[nH]c([C@H](Cc3ccccc3)NC(=O)[C@H]3CC[C@H](CN)CC3)n2)cc1`, the negative-log Ki (pKi) is 5.28 in series [1], less than 4.96 in series [2], 5.54 in series [3] and less than 5.09 in series [4].
In the same order, the values of `NC[C@H]1CC[C@H](C(=O)N[C@@H](Cc2ccccc2)c2nc(-c3ccc(S(N)(=O)=O)cc3)c[nH]2)CC1` are 5.26, less than 4.96, 5.87 and less than 5.09.
For `NC[C@H]1CC[C@H](C(=O)N[C@@H](Cc2ccccc2)c2ncc(-c3ccccc3)o2)CC1`, the pKi in series [1] is 5.46; in series [3], 5.84.
As for `NC[C@H]1CC[C@H](C(=O)N[C@@H](Cc2ccccc2)c2nc(-c3ccc4c(N)n[nH]c4c3)c(F)[nH]2)CC1.O=C(O)C(F)(F)F`, the pKi is 8.70 in series [1], 5.21 in series [2], 9.52 in series [3] and less than 5.09 in series [4]. The 2aPTT in series [5] was 0.5 µM.
Consider `CCOC(=O)Cc1ccc(-c2c[nH]c([C@H](Cc3ccccc3)NC(=O)[C@H]3CC[C@H](CN)CC3)n2)cc1`, for which the pKi in series [1] is 5.87; in series [2], less than 4.96; in series [3], 6.31; in series [4], less than 5.09.
The corresponding values for `NC[C@H]1CC[C@H](C(=O)N[C@@H](Cc2ccccc2)c2nc(-c3ccc(CC(N)=O)cc3)c[nH]2)CC1` (mixture of isomers) are 5.88, less than 4.96, 6.40 and less than 5.09.
As to `NC[C@H]1CC[C@H](C(=O)N[C@@H](Cc2ccccc2)c2nc(-c3ccc(C(N)=O)cc3)c(F)[nH]2)CC1.O=C(O)C(F)(F)F`, the pKi was 8.10 in series [1], less than 4.87 in series [2], 8.52 in series [3] and 5.86 in series [4]. Also, the 2aPTT in series [5] was determined as 2 µM.
For `NC[C@H]1CC[C@H](C(=O)N[C@@H](Cc2ccccc2)c2nc(-c3cccc(CC(N)=O)c3)c[nH]2)CC1`, the pKi in series [1] is 5.72; in series [2], less than 4.96; in series [3], 6.26; in series [4] it was less than 5.09.
With `Cl.NC[C@H]1CC[C@H](C(=O)N[C@@H](Cc2ccccc2)c2nc(-c3ccc4c(N)n[nH]c4c3)c(Cl)[nH]2)CC1`, the solubility (commonly the dissolved amount per volume that the medium holds) in series [6] was determined as 946 µg/mL. In series [7], the ED50 stood at 0.6 mg/kg.
For the compound `NC[C@H]1CC[C@H](C(=O)N[C@@H](Cc2ccccc2)c2cc(-c3ccccc3)n[nH]2)CC1`, the pKi is 5.30 in series [1] and 5.16 in series [3].
Regarding `NC[C@H]1CC[C@H](C(=O)N[C@@H](Cc2ccccc2)c2nc(-c3ccc4c(N)n[nH]c4c3)c[nH]2)CC1.O=C(O)C(F)(F)F`, the pKi in series [1] is 7.30; in series [2], less than 4.96; in series [3], 8.52; in series [4], less than 5.09. Also, the 2aPTT in series [5] turned out to be 2 µM.

For the origin of these results see ChEMBL document CHEMBL3351269, “Phenylimidazoles as potent and selective inhibitors of coagulation factor XIa with in vivo antithrombotic activity” (J Med Chem, 2014).
